Source: ChEMBL document CHEMBL4364306, “Structure-activity relationships of thiazole and benzothiazole derivatives as selective cannabinoid CB2 agonists with in vivo anti-inflammatory properties” (Eur J Med Chem, 2019)
Calls of active or inactive are those of the source. The calls are words filed in the database; no cut-off is given here.

What was measured:
[1] = species: Homo sapiens; assay: Selectivity index, ratio of Ki for recombinant human CB1R expressed in HEK293 cell membranes to Ki for recombinant human CB2R expressed in HEK293 cell membranes; type: cell-based
[2] = target: T1, Cannabinoid receptor 2 (Homo sapiens, UniProt P34972); assay: Agonist activity at N-terminal Flag epitope tagged CB2 (unknown origin) expressed in HTLA cells assessed as increase of beta-arrestin recruitment by Tango assay; type: cell-based
T1 sequence (P34972 whole entry): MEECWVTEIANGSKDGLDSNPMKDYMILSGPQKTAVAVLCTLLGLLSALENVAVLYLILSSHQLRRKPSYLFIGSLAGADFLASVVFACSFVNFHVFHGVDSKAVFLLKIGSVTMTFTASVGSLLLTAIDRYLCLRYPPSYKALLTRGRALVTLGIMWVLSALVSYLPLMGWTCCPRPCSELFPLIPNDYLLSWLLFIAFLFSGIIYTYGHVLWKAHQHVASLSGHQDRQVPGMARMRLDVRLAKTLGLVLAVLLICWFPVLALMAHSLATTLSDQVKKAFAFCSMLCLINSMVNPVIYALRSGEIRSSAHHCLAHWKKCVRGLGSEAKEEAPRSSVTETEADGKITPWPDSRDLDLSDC
Outline: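 β-arrestin Tango assay: HTLA cells transfected overnight with GPCR tango constructs, plated at 15,000 cells/well in DMEM with 1% dFBS, recovered ≥6 h. Drugs in Tango buffer (20 mM HEPES, 1x HBSS, pH 7.40) added overnight, full concentration-response (maximum 30 µM). BrightGlo reagent, 20 min room temperature in dark, luminescence read.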

[3] = target: T1, Cannabinoid receptor 2; assay: Antagonist activity at N-terminal Flag epitope tagged CB2 (unknown origin) expressed in HTLA cells assessed as decrease in CP55940-induced beta-arrestin recruitment pretreated with non-selective cannabinoid receptor agonist CP55940 for 30 mins and measured after 20 mins by Tango assay; type: cell-based
[4] = target: T2, Cannabinoid receptor 1 (Homo sapiens, UniProt P21554); assay: Agonist activity at N-terminal Flag epitope tagged CB1 (unknown origin) expressed in HTLA cells assessed as increase of beta-arrestin recruitment by Tango assay; type: cell-based
T2 sequence (P21554 whole entry): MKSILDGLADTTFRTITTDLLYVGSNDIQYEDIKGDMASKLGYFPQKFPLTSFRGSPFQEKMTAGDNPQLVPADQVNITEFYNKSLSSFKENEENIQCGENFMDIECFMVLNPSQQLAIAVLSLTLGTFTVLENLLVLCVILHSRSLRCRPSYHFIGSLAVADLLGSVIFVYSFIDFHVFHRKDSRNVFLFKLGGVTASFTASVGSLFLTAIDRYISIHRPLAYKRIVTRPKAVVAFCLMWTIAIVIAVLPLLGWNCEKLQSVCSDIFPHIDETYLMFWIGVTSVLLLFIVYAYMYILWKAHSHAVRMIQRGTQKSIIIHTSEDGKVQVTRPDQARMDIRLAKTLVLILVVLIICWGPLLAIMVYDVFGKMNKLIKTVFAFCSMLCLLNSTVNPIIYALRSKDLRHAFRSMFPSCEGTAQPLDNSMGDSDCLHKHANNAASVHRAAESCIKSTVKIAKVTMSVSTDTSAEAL
Outline: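 HTLA cells transfected overnight with GPCR Tango constructs, plated at 15,000 cells/well in DMEM with 1% dFBS and allowed to recover at least 6 h. Compounds in Tango buffer (20 mM HEPES, 1x HBSS, pH 7.40) added overnight, full concentration-response up to 30 µM against CP-55,940 as reference agonist. BrightGlo reagent added for 20 min at room temperature in the dark, then luminescence read.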

[5] = target: T2, Cannabinoid receptor 1; assay: Antagonist activity at N-terminal Flag epitope tagged CB1 (unknown origin) expressed in HTLA cells assessed as decrease in CP55940-induced beta-arrestin recruitment pretreated with non-selective cannabinoid receptor agonist CP55940 for 30 mins and measured after 20 mins by Tango assay; type: cell-based
[6] = target: T2, Cannabinoid receptor 1; assay: Displacement of [3H]CP55940 from recombinant human CB1R expressed in HEK293 cell membranes at 10 uM incubated for 90 mins relative to control
[7] = target: T1, Cannabinoid receptor 2; assay: Displacement of [3H]CP55940 from recombinant human CB2R expressed in HEK293 cell membranes at 10 uM incubated for 90 mins relative to control
[8] = target: T1, Cannabinoid receptor 2; assay: Agonist activity at recombinant human CB2R expressed in CHOK1 cells assessed as inhibition of NKH477-stimulated intracellular cAMP levels after 30 mins by chemiluminescent detection based cAMP Hunter assay; type: functional, cell-based
Outline: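 CHO-K1 cells overexpressing human CB2R, plated 30,000 cells/well, overnight 37 °C, 5% CO2. Compound dose-responses incubated 30 min at 37 °C with NKH-477 (25 µM) to stimulate adenylate cyclase. Enzyme fragment complementation chemiluminescence read. Normalised to NKH-477 alone as 100%; mean ± SEM of three independent experiments in triplicate.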

| SMILES | Ratio Ki [1] | EC50 [2] [µM] | EC50 [3] [µM] | EC50 [4] [µM] | EC50 [5] [µM] | Activity [6] | Activity [7] | EC50 [8] [µM] |
| --- | --- | --- | --- | --- | --- | --- | --- | --- |
| O=C(NC1CCCc2ccccc21)c1nc2ccccc2s1 (stereo not drawn) | 3 | > 30 | > 30 | > 30 | > 30 | Active | Active |  |
| O=C(Nc1nc2ccccc2s1)c1cccc(C(F)(F)F)c1 |  | > 30 | > 30 | > 30 | > 30 | Active | Active |  |
| Cc1nc(-c2ccccc2)sc1C(=O)NC1CCCc2ccccc21 (stereo not drawn) | > 4 | > 30 | > 30 | > 30 | > 30 | Active | Active |  |
| CCCCCCNC(=O)c1sc(-c2ccccc2)nc1C |  | > 30 | > 30 | > 30 | > 30 | Active | Active |  |
| CCCCCn1/c(=N/C(=O)c2ccc(C(F)(F)F)cc2)sc2ccccc21 | 393 | 2.51 | > 30 | > 30 | > 30 | Active | Active |  |
| Cc1nc(-c2ccccc2)sc1C(=O)N1CCOCC1 | > 3 | > 30 | > 30 | > 30 | > 30 | Active | Active |  |
| O=C(NCc1ccccc1)c1nc2ccccc2s1 |  | > 30 | > 30 | > 30 | > 30 | Active | Active |  |
| Cc1nc(-c2ccccc2)sc1C(=O)NC1CC1 |  | > 30 | > 30 | > 30 | > 30 | Active | Active |  |
| O=C(NCc1ccccc1Cl)c1nc2ccccc2s1 | > 9 | 3.31 | > 30 | > 30 | > 30 | Active | Active |  |
| O=C(Nc1nc2ccccc2s1)c1cccc2ccccc12 | > 7 | > 30 | > 30 | > 30 | > 30 | Active | Active |  |
| CCCCCn1/c(=N\C(=O)C23CC4CC(CC(C4)C2)C3)sc2ccccc21 | 120 | 0.0263 | > 30 | 1.62 | > 30 | Active | Active | 0.057 |
| Cc1nc(C(C)(C)C)sc1C(=O)NC12CC3CC(CC(C3)C1)C2 | > 25 | 3.98 | > 30 | > 30 | > 30 | Active | Active |  |
| Cc1nc(-c2ccccc2)sc1C(=O)NC12CC3CC(CC(C3)C1)C2 | > 22 | > 30 | > 30 | > 30 | > 30 | Active | Active |  |
| O=C(Nc1ccc2ccccc2c1)c1nc2ccccc2s1 |  | > 30 | > 30 | > 30 | > 30 | Active | Active |  |
| O=C(Nc1nc2ccccc2s1)c1ccc(C(F)(F)F)cc1 |  | > 30 | > 30 | > 30 | > 30 | Active | Active |  |
| Cc1nc(-c2ccccc2)sc1C(=O)NCc1ccccc1Cl |  | > 30 | > 30 | > 30 | > 30 | Active | Active |  |

| SMILES | Ratio Ki [1] | EC50 [2] [µM] | EC50 [3] [µM] | EC50 [4] [µM] | EC50 [5] [µM] | Activity [6] | Activity [7] | EC50 [8] [µM] |
| --- | --- | --- | --- | --- | --- | --- | --- | --- |
| Cc1nc(C)c(C(=O)NCc2ccccc2)s1 |  | > 30 | > 30 | > 30 | > 30 | Active | Active |  |
| Cc1nc(C)c(C(=O)NC2CCCc3ccccc32)s1 (stereo not drawn) |  | > 30 | 0.437 | > 30 | 1.17 | Active | Active |  |
| CCCCCn1/c(=N/C(=O)c2cccc3ccccc23)sc2ccccc21 | 22.2 | 0.0129 | > 30 | 0.126 | > 30 | Active | Active | 0.068 |
| Cc1nc(-c2ccccc2)sc1C(=O)NC1CCCCC1 |  | > 30 | > 30 | > 30 | > 30 | Active | Active |  |
| Cc1nc(-c2ccccc2)sc1C(=O)NCC1CCCCC1 |  | > 30 | > 30 | > 30 | > 30 | Active | Active |  |
| Cc1nc(-c2ccccc2)sc1C(=O)NC1CCCC1 |  | > 30 | > 30 | > 30 | > 30 | Active | Active |  |
| CCCCNC(=O)c1sc(-c2ccccc2)nc1C |  | > 30 | > 30 | > 30 | > 30 | Active | Active |  |
| O=C(NCC1CCCCC1)c1nc2ccccc2s1 | > 7 | > 30 | > 30 | > 30 | > 30 | Active | Active |  |
| Cc1nc(C)c(C(=O)NC23CC4CC(CC(C4)C2)C3)s1 | > 6 | > 30 | > 30 | > 30 | > 30 | Active | Active |  |
| Cc1ccc(Cn2nc(C(=O)N[C@@H]3C(C)(C)[C@@H]4CC[C@@]3(C)C4)cc2-c2ccc(Cl)c(C)c2)cc1 |  |  |  |  |  | Active |  |  |
| O=C(NC12CC3CC(CC(C3)C1)C2)c1nc2ccccc2s1 | > 121 | > 30 | > 30 | > 30 | > 30 | Active | Active |  |
| Cc1nc(-c2ccccc2)sc1C(=O)NCc1ccccc1F |  | > 30 | > 30 | > 30 | > 30 | Active | Active |  |
| O=C(Nc1cccc2ccccc12)c1nc2ccccc2s1 |  | > 30 | > 30 | > 30 | > 30 | Active | Active |  |
| Cc1nc(-c2ccccc2)sc1C(=O)NCc1ccc(F)cc1 |  | > 30 | > 30 | > 30 | > 30 | Active | Active |  |
| Cc1nc(-c2ccccc2)sc1C(=O)NCc1ccccc1 |  | > 30 | > 30 | > 30 | > 30 | Active | Active |  |
| O=C(Nc1nc2ccccc2s1)C12CC3CC(CC(C3)C1)C2 | > 36 | > 30 | > 30 | > 30 | > 30 | Active | Active |  |
